In experiment [1] the target is hP2X1 (Homo sapiens, UniProt P51575). The experiment can be described thus: Whole-cell patch clamp, ATP-evoked current, transfected HEK293. Format: cell-based. The settings on record: HEK293, read-out: inhibition rate. A general note: The patch-clamp technique gives a direct electrical read-out from membranes.
Experiment [2] addresses pdP2X7 (Ailuropoda melanoleuca, UniProt G1M6C4). Described as above. Format: cell-based, giant panda (Ailuropoda melanoleuca).
Experiment [3] deals with pdP2X7 E305F (Ailuropoda melanoleuca, UniProt G1M6C4, E306F). The experiment in a line: cell-based.
Sequence of pdP2X7 E305F (G1M6C4 2-595 E306F): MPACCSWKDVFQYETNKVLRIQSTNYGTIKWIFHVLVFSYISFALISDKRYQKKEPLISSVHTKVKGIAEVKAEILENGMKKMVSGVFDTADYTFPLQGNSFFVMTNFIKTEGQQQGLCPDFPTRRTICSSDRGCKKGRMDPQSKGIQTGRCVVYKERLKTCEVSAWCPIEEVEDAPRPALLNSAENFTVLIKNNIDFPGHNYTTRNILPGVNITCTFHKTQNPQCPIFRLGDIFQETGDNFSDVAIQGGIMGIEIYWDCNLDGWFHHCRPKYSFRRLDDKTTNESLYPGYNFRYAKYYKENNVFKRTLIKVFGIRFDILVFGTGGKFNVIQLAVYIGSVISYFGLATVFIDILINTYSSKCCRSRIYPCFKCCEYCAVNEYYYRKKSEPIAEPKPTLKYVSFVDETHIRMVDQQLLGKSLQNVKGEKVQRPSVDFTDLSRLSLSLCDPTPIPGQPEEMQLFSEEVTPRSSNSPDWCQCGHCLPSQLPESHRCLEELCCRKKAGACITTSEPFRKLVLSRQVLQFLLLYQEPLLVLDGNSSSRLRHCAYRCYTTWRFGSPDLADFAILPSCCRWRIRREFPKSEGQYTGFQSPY
For experiment [4], the target named is hP2X4 (Homo sapiens, UniProt Q99571). The experiment in a line: Nystatin-perforated patch recording, ATP-evoked current, HEK293. Format: cell-based. The settings on record: HEK293, read-out: inhibition rate.
Sequence of hP2X4 (Q99571 whole entry): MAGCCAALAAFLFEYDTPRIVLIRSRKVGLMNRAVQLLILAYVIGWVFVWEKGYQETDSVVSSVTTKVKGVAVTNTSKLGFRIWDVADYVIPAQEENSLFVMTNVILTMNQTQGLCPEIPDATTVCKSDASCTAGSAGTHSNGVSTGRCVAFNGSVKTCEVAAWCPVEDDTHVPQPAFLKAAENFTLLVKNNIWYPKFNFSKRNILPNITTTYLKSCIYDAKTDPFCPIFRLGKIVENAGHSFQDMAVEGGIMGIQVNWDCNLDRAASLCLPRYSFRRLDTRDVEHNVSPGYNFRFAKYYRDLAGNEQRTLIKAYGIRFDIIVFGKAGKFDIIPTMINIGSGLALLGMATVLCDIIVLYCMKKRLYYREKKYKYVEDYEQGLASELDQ
The target of experiment [5] is pdP2X7 Y298F (Ailuropoda melanoleuca, UniProt G1M6C4, Y299F). The settings on record: pd7 Y298F, 10 μM.
Sequence of pdP2X7 Y298F (G1M6C4 2-606 Y299F): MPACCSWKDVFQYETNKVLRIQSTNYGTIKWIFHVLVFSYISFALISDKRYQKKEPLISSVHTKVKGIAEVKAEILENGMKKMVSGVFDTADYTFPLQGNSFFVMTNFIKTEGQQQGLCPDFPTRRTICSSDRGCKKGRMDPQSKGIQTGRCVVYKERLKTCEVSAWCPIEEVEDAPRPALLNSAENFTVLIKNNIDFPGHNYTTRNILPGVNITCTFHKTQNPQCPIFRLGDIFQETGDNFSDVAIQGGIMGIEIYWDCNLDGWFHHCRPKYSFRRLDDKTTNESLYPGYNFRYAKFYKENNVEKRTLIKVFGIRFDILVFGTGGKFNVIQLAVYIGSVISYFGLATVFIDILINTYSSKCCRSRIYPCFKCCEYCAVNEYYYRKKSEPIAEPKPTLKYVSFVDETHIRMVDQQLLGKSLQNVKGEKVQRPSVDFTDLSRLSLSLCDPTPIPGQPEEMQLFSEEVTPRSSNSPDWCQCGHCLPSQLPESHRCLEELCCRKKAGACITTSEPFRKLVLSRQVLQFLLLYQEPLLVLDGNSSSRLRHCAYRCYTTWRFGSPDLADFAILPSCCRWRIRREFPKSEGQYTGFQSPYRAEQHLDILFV
For experiment [6], the target named is pdP2X7 F88A (Ailuropoda melanoleuca, UniProt G1M6C4, F89A). The note with it: pd7 F88A, 10 μM.
Sequence of pdP2X7 F88A (G1M6C4 2-595 F89A): as the sequence (G1M6C4 2-595 E306F) above, with F88A, F305E counted along it
Experiment [7] deals with mP2X7 Y108F/A312V (Mus musculus, UniProt Q9Z1M0, A312V/Y108F). The experiment can be described thus: Whole-cell patch clamp, mP2X7 mutant. Format: cell-based. The settings on record: 1 μM.
Sequence of mP2X7 Y108F/A312V (Q9Z1M0 whole entry Y108F/A312V): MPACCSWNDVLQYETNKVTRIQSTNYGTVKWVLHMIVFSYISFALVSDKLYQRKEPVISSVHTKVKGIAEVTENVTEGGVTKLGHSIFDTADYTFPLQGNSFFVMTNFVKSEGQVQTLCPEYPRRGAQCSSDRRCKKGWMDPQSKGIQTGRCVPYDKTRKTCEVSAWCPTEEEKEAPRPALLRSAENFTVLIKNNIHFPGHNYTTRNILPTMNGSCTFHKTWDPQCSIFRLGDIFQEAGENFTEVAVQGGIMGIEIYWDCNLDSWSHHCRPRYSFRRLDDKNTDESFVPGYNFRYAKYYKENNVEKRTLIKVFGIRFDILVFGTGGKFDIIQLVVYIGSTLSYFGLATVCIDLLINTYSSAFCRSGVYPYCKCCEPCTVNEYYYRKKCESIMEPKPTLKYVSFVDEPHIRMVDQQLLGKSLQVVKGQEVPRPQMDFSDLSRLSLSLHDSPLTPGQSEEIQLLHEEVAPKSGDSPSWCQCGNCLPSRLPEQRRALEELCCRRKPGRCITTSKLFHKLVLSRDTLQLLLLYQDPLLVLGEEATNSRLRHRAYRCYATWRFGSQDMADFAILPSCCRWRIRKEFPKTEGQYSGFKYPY
Experiment [8] concerns the target hP2X2 (Homo sapiens, UniProt Q9UBL9). The experiment can be described thus: Whole-cell patch clamp, ATP-evoked current, transfected HEK293. Format: cell-based. The settings on record: HEK293, read-out: inhibition rate.
Experiment [9] deals with T1, pdP2X7 P96G (Ailuropoda melanoleuca, UniProt G1M6C4, P97G). The experiment can be described thus: cell-based.
T1 sequence (G1M6C4 2-595 P97G): as the sequence (G1M6C4 2-595 E306F) above, with P96G, F305E counted along it
In experiment [10] the test system is P2rx7+/+ mice. The experiment can be described thus: Murine full-thickness wound infection model. Format: in vivo, mouse. The note with it: 7.5 mg/ml, 50 μL s.c. twice daily, 7 days, vs control solvent. The essentials:
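WT C57BL/6J mice (8–10 weeks) were anesthetized, their backs shaved and iodine-disinfected, and a 6 mm punch wound made. 20 μL S. aureus (1×10^7 CFU/ml, saline-washed) was applied to the wound. After 24 h of infection, mice were randomized to test compound (7.5 mg/ml, 50 μL) or vehicle (20% sulfobutylether-β-cyclodextrin in saline), given s.c. around the wound twice daily for 7 days. Wound area was imaged daily and quantified. Data are mean ± SEM.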

The target in experiment [11] is pdP2X7 V312A (Ailuropoda melanoleuca, UniProt G1M6C4, V313A). The note with it: pd7 V312A, 10 μM.
Sequence of pdP2X7 V312A (G1M6C4 2-595 V313A): as the sequence (G1M6C4 2-595 E306F) above, with F305E, V312A counted along it
Experiment [12] concerns the target T2, hP2X7 (Homo sapiens, UniProt Q99572).
T2 sequence (Q99572 1-595): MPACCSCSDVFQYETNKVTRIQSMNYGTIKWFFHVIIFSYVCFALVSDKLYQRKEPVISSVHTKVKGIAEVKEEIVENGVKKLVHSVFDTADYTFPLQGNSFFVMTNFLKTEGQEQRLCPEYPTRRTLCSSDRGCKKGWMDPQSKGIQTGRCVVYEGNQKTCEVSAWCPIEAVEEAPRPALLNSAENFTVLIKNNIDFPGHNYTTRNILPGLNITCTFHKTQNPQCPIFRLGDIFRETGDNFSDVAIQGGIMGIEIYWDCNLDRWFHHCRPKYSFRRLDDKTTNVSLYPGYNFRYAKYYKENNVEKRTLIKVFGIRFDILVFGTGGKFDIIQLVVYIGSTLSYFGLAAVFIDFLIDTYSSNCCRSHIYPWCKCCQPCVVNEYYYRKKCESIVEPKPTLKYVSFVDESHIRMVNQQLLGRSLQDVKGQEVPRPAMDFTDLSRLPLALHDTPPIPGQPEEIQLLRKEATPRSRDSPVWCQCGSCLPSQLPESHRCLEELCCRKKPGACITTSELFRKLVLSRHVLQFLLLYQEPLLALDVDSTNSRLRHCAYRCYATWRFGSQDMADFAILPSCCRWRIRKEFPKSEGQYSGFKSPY
The experiment in a line: Whole-cell patch clamp, ATP-evoked current, transfected HEK293. Format: cell-based.

Experiment [13] has as its system pdP2X7 F103W. The experiment in a line: Whole-cell patch clamp, pdP2X7 mutant. Format: cell-based, giant panda. The settings on record: pd7F103W, 30 μM.
The target of experiment [14] is pdP2X7 F95A (Ailuropoda melanoleuca, UniProt G1M6C4, F96A). The settings on record: pd7 F95A, 10 μM.
Sequence of pdP2X7 F95A (G1M6C4 2-595 F96A): as the sequence (G1M6C4 2-595 E306F) above, with F95A, F305E counted along it
In experiment [15] the target is T1, pdP2X7 P96G. The settings on record: pd7 P96G, 10 μM.
In experiment [16] the test system is pdP2X7 Y298A. The experiment can be described thus: Whole-cell patch clamp, pdP2X7 mutant. Format: cell-based, giant panda. The note with it: pd7Y298A, 30 μM.
In experiment [17] the target is T3, mP2X7 A312V (Mus musculus, UniProt Q9Z1M0, A312V).
T3 sequence (Q9Z1M0 1-595 A312V): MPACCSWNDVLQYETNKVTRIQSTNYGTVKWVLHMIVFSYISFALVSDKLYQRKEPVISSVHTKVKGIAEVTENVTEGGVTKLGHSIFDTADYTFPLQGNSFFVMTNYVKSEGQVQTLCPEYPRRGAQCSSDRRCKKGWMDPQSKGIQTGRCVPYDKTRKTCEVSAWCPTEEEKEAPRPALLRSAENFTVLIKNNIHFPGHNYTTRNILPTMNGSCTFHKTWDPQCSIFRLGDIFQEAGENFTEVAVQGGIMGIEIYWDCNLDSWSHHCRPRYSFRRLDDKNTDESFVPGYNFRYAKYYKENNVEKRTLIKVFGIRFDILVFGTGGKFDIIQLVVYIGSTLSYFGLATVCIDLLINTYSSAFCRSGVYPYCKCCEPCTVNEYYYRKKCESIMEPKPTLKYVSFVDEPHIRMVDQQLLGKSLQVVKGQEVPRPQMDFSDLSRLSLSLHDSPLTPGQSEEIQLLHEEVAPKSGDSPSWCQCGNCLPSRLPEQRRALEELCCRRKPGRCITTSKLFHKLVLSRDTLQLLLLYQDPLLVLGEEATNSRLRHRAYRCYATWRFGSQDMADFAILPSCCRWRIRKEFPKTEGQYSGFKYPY
The experiment in a line: Whole-cell patch clamp, mP2X7 mutant. Format: cell-based.

Experiment [18] deals with pdP2X7 K297R. The experiment in a line: Whole-cell patch clamp, pdP2X7 mutant. Format: cell-based, giant panda. The note with it: pd7K297R, 30 μM.

For orientation: inhibition means the relative decrease from the control value, in per cent. A word on the IC50: it is the concentration needed to halve the response being measured.

Values joined by “and” are separate entries in the source; they are usually repeats but may differ in a detail not shown here. Identical values can stand only once.

Sequence of pdP2X7 (G1M6C4 2-595): as the sequence (G1M6C4 2-595 E306F) above, with F305E counted along it
Sequence of hP2X1 (P51575 whole entry): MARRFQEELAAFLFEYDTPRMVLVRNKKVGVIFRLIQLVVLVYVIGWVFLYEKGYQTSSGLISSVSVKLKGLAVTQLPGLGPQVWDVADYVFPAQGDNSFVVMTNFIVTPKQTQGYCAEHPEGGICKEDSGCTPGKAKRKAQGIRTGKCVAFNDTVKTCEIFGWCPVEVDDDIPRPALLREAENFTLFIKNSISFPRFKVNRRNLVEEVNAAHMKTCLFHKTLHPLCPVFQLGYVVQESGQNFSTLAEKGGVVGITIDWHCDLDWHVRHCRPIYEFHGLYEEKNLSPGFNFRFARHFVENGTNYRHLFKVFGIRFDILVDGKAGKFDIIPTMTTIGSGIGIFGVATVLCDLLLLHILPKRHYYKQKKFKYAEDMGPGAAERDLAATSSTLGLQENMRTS
Sequence of hP2X2 (Q9UBL9 whole entry): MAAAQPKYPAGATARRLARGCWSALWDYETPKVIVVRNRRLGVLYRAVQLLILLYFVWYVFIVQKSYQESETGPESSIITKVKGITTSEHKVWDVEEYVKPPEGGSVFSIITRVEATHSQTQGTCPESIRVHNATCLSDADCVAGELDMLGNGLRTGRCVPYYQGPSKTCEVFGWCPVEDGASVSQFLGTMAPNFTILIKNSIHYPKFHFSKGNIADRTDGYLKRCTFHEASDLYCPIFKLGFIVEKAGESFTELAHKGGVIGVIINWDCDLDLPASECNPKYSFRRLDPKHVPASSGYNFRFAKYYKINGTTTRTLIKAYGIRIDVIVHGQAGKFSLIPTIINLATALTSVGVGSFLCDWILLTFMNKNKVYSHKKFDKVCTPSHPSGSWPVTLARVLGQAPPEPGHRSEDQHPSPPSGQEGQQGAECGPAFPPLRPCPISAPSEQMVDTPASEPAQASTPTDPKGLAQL

As to `C=CC[C@@H]1c2ccc(OC)c(OC)c2CN2CCc3cc4c(cc3[C@H]12)OCO4` [PSFL1191, (13R,13aS)-13-allyl-9,10-dimethoxy-5,8,13,13a-tetrahydro-6H-1,3dioxolo[4,5-g]isoquinolino[3,2-a]isoquinoline], the figures for the inhibition at 30 µM in [1], in experiment [4] and in experiment [8] were -8.35 ± 4.49%, -17.6 ± 9% and 3.09 ± 7.46%, respectively. For the same compound, the IC50 in experiment [2] is 754 ± 18 nM; in experiment [3], 1570 ± 360 nM; in [9], 8060 nM; in experiment [12], 248 ± 17 nM; in [17], 908 ± 26 nM. Moreover, the “apparent affinity, times lower than that of JNJ-54175446” value in experiment [2] (pdP2X7) is 10-20 times. The “inhibitory effect on ATP (1 mM)-induced activation (inhibition ratio)” value is “significantly attenuated” in experiment [5]; “significantly attenuated” in experiment [6]; “significantly attenuated” in [11]; “did not” in experiment [14]; “significantly attenuated” in experiment [15]. For the same compound, the “fold increase of inhibition compared to m7WT” value in experiment [7] was approximately 26 fold; in experiment [17] (mP2X7 A312V, 1 μM), ~ 21 fold and 21 fold. Also, the “wound healing (wound area)” value in experiment [10] was “did not influence the wound healing rate”. In experiment [12], the “fold difference in affinity for hP2X7 between PSFL1191 and PSFL1190” value is ~50 fold and > 50 fold. Also, the inhibition rate in [13], in experiment [16] and in experiment [18] was not above 50% throughout.

Source of the values: article PMC12673082 (Nature Communications, 2025).
